Results gathered from unrelated publications.
Protocols differ between the studies behind these lines.
Cell line: HeLa
Read-out: cell growth or viability

| Compound | technique | time | IC50 |
| --- | --- | --- | --- |
| COc1ccccc1C(=O)c1cc2c(-c3ccccc3)c(O)ccc2o1 |  |  | 24 µM |
| O=C(Cn1ccnc1[N+](=O)[O-])NCc1ccccc1 |  |  | > 380 µM |
| O=C(/C=C/c1cccc2c1B(O)OC2)Nc1ccccc1 | ATP luminescence | 72 h | > 31.6 µM |
| NCCOc1cc(NC(=O)c2cc(OCc3c[nH]nn3)cc(C(=O)Nc3cc(OCCN)c4ccccc4n3)n2)nc2ccccc12 | ATP luminescence | 72 h | 7.7 µM |
| COC(=O)CN=c1scc(-c2ccccc2)n1-c1ccccc1OC | MTT | 72 h | 2.97 µM |
| COc1ccc(-c2cc(=O)c3c(OC)cc(OC)cc3o2)cc1 | MTT | 48 h | 33 µM |
| O=C(CCc1cccc2c1B(O)OC2)Nc1ccc(-c2ccccc2)cc1 | ATP luminescence | 72 h | > 31.6 µM |
| COc1cc(C(=O)Nc2cc(OCCN3CCCC3)c3ccccc3n2)nc(C(=O)Nc2cc(OCCN3CCCC3)c3ccccc3n2)c1 | ATP luminescence | 72 h | 3.9 µM |
| CCOC(=O)C#CC#CC(=O)OCC | MTT | 24 h | 13.2 µg/mL |
| COc1cc(OC)c2c(=O)cc(-c3ccc(Br)cc3)oc2c1-c1c(OC)cc(OC)c2c(=O)cc(-c3ccc(Br)cc3)oc12 | MTT | 48 h | 96.1 µM |
| COC(=O)CN=c1scc(-c2ccccc2)n1-c1ccc(OC)cc1 | MTT | 72 h | 6.75 µM |
| CN(C)CCCOc1cc(NC(=O)c2cccc(C(=O)Nc3cc(OCCCN(C)C)c4ccccc4n3)n2)nc2ccccc12 | ATP luminescence | 72 h | 3 µM |
| COC1=C2C[C@@H](C)C[C@H](OC)[C@H](O)[C@@H](C)/C=C(\C)[C@H](OC(N)=O)[C@@H](OC)/C=C\C=C(/C)C(=O)NC(=CC1=O)C2=O | MTT |  | 0.651 µM |
| COc1cc(OC)c2c(=O)cc(-c3ccccc3Br)oc2c1-c1c(OC)cc(OC)c2c(=O)cc(-c3ccccc3Br)oc12 | MTT | 48 h | 10.4 µM |
| CCOc1cc(OCC)cc(C(=O)O[C@@H]2CN3Cc4c(cc5c(c4OC)OCO5)[C@@]24C=C[C@H](OC)C[C@@H]34)c1 | WST-1 | 48 h | 5 µM |
| COc1cc(C)cc2oc(-c3ccccc3Br)cc(=O)c12 | MTT | 48 h | 76.3 µM |
| COc1cc(OC)cc(C(=O)c2cc3c(-c4ccccc4)c(OC)ccc3o2)c1 |  |  | > 50 µM |
| COc1cc(C)cc2oc(-c3ccccc3)cc(=O)c12 | MTT | 48 h | 82.5 µM |
| CC1(C)SC2C(NC(=O)C(NC(=O)C3=C(O)C(Cc4ccsc4)NC3=O)c3ccccc3)C(=O)N2C1C(=O)O (stereo not drawn) | ATP luminescence | 48 h | 58.9 µg/mL |
| NCCOc1cc(NC(=O)c2cccc(C(=O)Nc3cc(OCCN)c4ccccc4n3)n2)nc2ccccc12 | ATP luminescence | 72 h | 1.2 µM |
| Oc1c(Br)cc(Br)c2cccnc12 | MTT | 48 h | 83.2 µM |
| COc1cc(OC)c2c(=O)cc(-c3ccc(N(C)C)cc3)oc2c1 | MTT | 48 h | 55.7 µM |
| NCCOc1cc(NC(=O)c2cc(OCc3ccc(F)cc3)cc(C(=O)Nc3cc(OCCN)c4ccccc4n3)n2)nc2ccccc12 | ATP luminescence | 72 h | 9.6 µM |

| Compound | technique | time | IC50 |
| --- | --- | --- | --- |
| COc1cc(OC)c2c(=O)cc(-c3cccc(Br)c3)oc2c1 | MTT | 48 h | 72 µM |
| Cc1ccc2c(Cl)cc(Cl)c(O)c2n1 | MTT | 48 h | > 100 µM |
| C=CCC[C@@H]1NC(=O)[C@H]2CCCN2C(=O)[C@H](Cc2ccccc2)NC(=O)C(C)(C)NC1=O | XTT |  | > 100 µM |
| Clc1ccnc2c1ccc1c(Cl)ccnc12 | MTT | 48 h | > 50 µM |
| Nc1ccc(C#CC#Cc2ccc(N)cc2)cc1 | MTT | 24 h | 91.2 µg/mL |
| COc1cc(OC)cc(C(=O)c2cc3c(-c4ccccc4)c(O)ccc3o2)c1 |  |  | 15 µM |
| CC(=O)c1ccc(-c2cccc(NC(=O)CCc3cccc4c3B(O)OC4)c2)cc1 | ATP luminescence | 72 h | 0.858 µM |
| COc1cc(C)c(-c2c(C)cc(OC)c3c(=O)cc(-c4ccccc4Br)oc23)c2oc(-c3ccccc3Br)cc(=O)c12 | MTT | 48 h | 18.5 µM |
| OCCCC#CC#CCCCO | MTT | 24 h | 39.3 µg/mL |
| CC1(C)SC2C(NC(=O)C(NC(=O)C3=C(O)C4(CC4)NC3=O)c3ccccc3)C(=O)N2C1C(=O)O (stereo not drawn) | ATP luminescence | 48 h | 103 µg/mL |
| CC1(C)[C@@H](O)CC[C@]2(C)[C@H]3C(=O)C=C4[C@@H]5C[C@@](C)(C(=O)O)CC[C@]5(C)CC[C@@]4(C)[C@]3(C)CC[C@@H]12 | MTT | 48 h | 17.3 µM |
| CC(C)CC1NC(=O)C(C(=O)NC(C(=O)NC2C(=O)N3C2SC(C)(C)C3C(=O)O)c2ccccc2)=C1O (stereo not drawn) | ATP luminescence | 48 h | 69.1 µg/mL |
| COc1cccc2c1C(=O)c1c(O)c3c(c(O)c1C2=O)C[C@@](O)(C(=O)CO)C[C@@H]3O[C@H]1C[C@H](N)[C@H](O)[C@H](C)O1 | MTT | 24 h | 1.71 µg/mL |
| NCCCOc1cc(NC(=O)c2cc(Cl)cc(C(=O)Nc3cc(OCCCN)c4ccccc4n3)n2)nc2ccccc12 | ATP luminescence | 72 h | 0.7 µM |
| Cc1ccc(C#CC#Cc2ccc(C)cc2)cc1 | MTT | 24 h | 70.5 µg/mL |
| CC(=O)O[C@H]1C(=O)[C@@]2(C)[C@H]([C@H](OC(=O)c3ccccc3)[C@]3(O)C[C@H](OC(=O)[C@H](O)[C@@H](NC(=O)c4ccccc4)c4ccccc4)C(C)=C1C3(C)C)[C@]1(OC(C)=O)CO[C@@H]1C[C@@H]2O | MTT | 72 h | < 2 µM |
| CC1(C)SC2C(NC(=O)C(NC(=O)C3=C(O)C4CCCN4C3=O)c3ccccc3)C(=O)N2C1C(=O)O (stereo not drawn) | ATP luminescence | 48 h | 52.1 µg/mL |
| C[C@H](O)C(=O)CCCCCCC(=O)Nc1cccc(-c2cn(-c3ccccc3)nn2)c1 | XTT |  | 115 µM |
| CC1(C)SC2C(NC(=O)C(NC(=O)C3=C(O)C(Cc4ccc([N+](=O)[O-])cc4)NC3=O)c3ccccc3)C(=O)N2C1C(=O)O (stereo not drawn) | ATP luminescence | 48 h | 133 µg/mL |
| COc1cccc2c1C(=O)c1c(O)c3c(c(O)c1C2=O)C[C@@](O)(C(=O)CO)C[C@@H]3O[C@H]1C[C@H](N)[C@H](O)[C@H](C)O1 | SRB |  | 0.46 µM |
| CC1(C)S[C@@H]2[C@H](NC(=O)[C@H](N)c3ccccc3)C(=O)N2[C@H]1C(=O)O | ATP luminescence | 48 h | 72.7 µg/mL |
| COc1c2c(cc3c1OCO3)[C@]13C=C[C@H](OC)C[C@H]1N(C2)C[C@H]3OC(=O)c1cccc(C)c1 | WST-1 | 48 h | > 10 µM |
